In ChEMBL document CHEMBL4049453, “Discovery of Mixed Pharmacology Melanocortin-3 Agonists and Melanocortin-4 Receptor Tetrapeptide Antagonist Compounds (TACOs) Based on the Sequence Ac-Xaa1-Arg-(pI)DPhe-Xaa4-NH2” (J Med Chem, 2017):
The source made the active and inactive calls. The rule behind the calls is not given here. Non-standard residues stand in square brackets, D forms with d. Residues, ends and D or L forms follow the SMILES beside them. Bip = N[C@@H](Cc1ccc(-c2ccccc2)cc1)C(=O)O; dPhe(4-I) = N[C@H](Cc1ccc(I)cc1)C(=O)O; 2Nal = N[C@@H](Cc1ccc2ccccc2c1)C(=O)O; d2Nal = N[C@H](Cc1ccc2ccccc2c1)C(=O)O; Bta = N[C@@H](Cc1csc2ccccc12)C(=O)O

What was measured:
Melanocortin receptor 4 = Melanocortin receptor 4 (Mus musculus, UniProt P56450); test: Agonist activity at mouse MC4R expressed in HEK293 cells assessed as induction of cAMP accumulation up to 100 uM after 2 hrs by alpha screen assay relative to NDP-MSH; assay type: cell-based; conditions: read-out: Activity
Sequence of Melanocortin receptor 4 (P56450 whole entry): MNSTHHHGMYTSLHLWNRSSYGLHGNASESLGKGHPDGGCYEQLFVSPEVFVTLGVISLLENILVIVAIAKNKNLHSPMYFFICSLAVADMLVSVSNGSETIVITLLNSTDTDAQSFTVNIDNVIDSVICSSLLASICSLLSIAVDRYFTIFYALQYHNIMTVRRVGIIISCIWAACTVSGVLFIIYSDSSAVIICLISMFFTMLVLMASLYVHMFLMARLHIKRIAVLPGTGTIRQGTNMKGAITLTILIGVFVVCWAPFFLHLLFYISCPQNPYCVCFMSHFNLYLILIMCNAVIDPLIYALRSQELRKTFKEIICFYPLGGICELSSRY

[1] = target: Melanocortin receptor 4 (Mus musculus) (UniProt P56450); test: Antagonist activity at mouse MC4R expressed in HEK293 cells assessed as inhibition of NDP-MSH induced-cAMP accumulation up to 10 uM after 2 hrs by alpha screen assay; assay type: functional, cell-based
Sequence of Melanocortin receptor 4 (Mus musculus) (P56450 whole entry): as above
Procedure, shortened: (§1)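 mouse MC3R or MC4R in stably transfected HEK293 cells, AlphaScreen cAMP assay (IBMX stimulation buffer, 2 h RT incubation, then 2 h with donor-bead lysis mix). […] Run in triplicate.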

[2] = target: Melanocortin receptor 3 (Mus musculus) (UniProt P33033); test: Antagonist activity at mouse MC3R expressed in HEK293 cells assessed as inhibition of NDP-MSH induced-cAMP accumulation up to 10 uM after 2 hrs by alpha screen assay; assay type: functional, cell-based; procedure, shortened: as §1
Sequence of Melanocortin receptor 3 (Mus musculus) (P33033 whole entry): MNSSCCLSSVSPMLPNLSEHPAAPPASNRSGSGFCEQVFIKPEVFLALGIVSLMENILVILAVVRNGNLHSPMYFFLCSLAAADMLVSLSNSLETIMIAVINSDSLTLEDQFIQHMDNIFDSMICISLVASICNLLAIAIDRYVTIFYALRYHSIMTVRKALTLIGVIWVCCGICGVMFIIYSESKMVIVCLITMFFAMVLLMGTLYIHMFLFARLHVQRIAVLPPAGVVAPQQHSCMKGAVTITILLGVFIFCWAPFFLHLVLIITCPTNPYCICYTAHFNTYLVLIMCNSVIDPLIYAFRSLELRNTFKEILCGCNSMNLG

[3] = target: Melanocortin receptor 3 (Mus musculus) (UniProt P33033); test: Agonist activity at mouse MC3R expressed in HEK293 cells assessed as induction of cAMP accumulation up to 100 uM after 2 hrs by alpha screen assay relative to NDP-MSH; assay type: functional, cell-based
Procedure, shortened: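 HEK293 stably expressing mouse MC1R/MC3R/MC4R/MC5R (pCDNA3). Cells in stimulation buffer (HBSS, 0.5 mM IBMX, 5 mM HEPES, 0.1% BSA, pH 7.4) at 1000 cells/μL with anti-cAMP acceptor beads. Ligand given 10−4 to 10−10 M (or 10−6 to 10−12 M) for 2 h at RT in the dark, then donor beads/biotin-cAMP lysis mix for 2 h. AlphaScreen cAMP read-out, normalized to 10−6 M NDP-MSH as 100%.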

| Emax (Melanocortin receptor 4) | inhibition [1] | inhibition [2] | Activity [3] | Structure (SMILES) |
| --- | --- | --- | --- | --- |
| < 20% | inactive | inactive | < 20% | CC(=O)N[C@@H](Cc1csc2ccccc12)C(=O)N[C@@H](CCCNC(=N)N)C(=O)N[C@H](Cc1ccc(I)cc1)C(=O)N[C@@H](Cc1ccc2ccccc2c1)C(N)=O |
| < 20% |  |  |  | CC(=O)N[C@@H](Cc1ccc2ccccc2c1)C(=O)N[C@@H](CCCNC(=N)N)C(=O)N[C@H](Cc1ccc(I)cc1)C(=O)N[C@@H](Cc1csc2ccccc12)C(N)=O (Ac-[2Nal]R[dPhe(4-I)][Bta]-NH2) |
| < 20% | inactive | inactive |  | CC(=O)N[C@@H](Cc1ccc2ccccc2c1)C(=O)N[C@@H](CCCNC(=N)N)C(=O)N[C@H](Cc1ccc(I)cc1)C(=O)N[C@H](Cc1ccc2ccccc2c1)C(N)=O (Ac-[2Nal]R[dPhe(4-I)][d2Nal]-NH2) |
| < 20% | inactive | inactive | < 20% | CC(=O)N[C@@H](Cc1ccc(-c2ccccc2)cc1)C(=O)N[C@@H](CCCNC(=N)N)C(=O)N[C@H](Cc1ccc(I)cc1)C(=O)N[C@@H](Cc1ccc2ccccc2c1)C(N)=O (Ac-[Bip]R[dPhe(4-I)][2Nal]-NH2) |
| < 20% | inactive |  |  | CC(=O)N[C@@H](Cc1ccc(-c2ccccc2)cc1)C(=O)N[C@@H](CCCNC(=N)N)C(=O)N[C@H](Cc1ccc(I)cc1)C(=O)N[C@@H](Cc1csc2ccccc12)C(N)=O (Ac-[Bip]R[dPhe(4-I)][Bta]-NH2) |
| < 20% | inactive | inactive |  | CC(=O)N[C@@H](Cc1ccc(-c2ccccc2)cc1)C(=O)N[C@@H](CCCNC(=N)N)C(=O)N[C@H](Cc1ccc(I)cc1)C(=O)N[C@H](Cc1ccc2ccccc2c1)C(N)=O (Ac-[Bip]R[dPhe(4-I)][d2Nal]-NH2) |
| < 20% |  |  |  | CC(=O)N[C@@H](Cc1csc2ccccc12)C(=O)N[C@@H](CCCNC(=N)N)C(=O)N[C@H](Cc1ccc(I)cc1)C(=O)N[C@@H](Cc1csc2ccccc12)C(N)=O (Ac-[Bta]R[dPhe(4-I)][Bta]-NH2) |
| < 20% |  | inactive |  | CC(=O)NC(Cc1ccccc1)C(=O)N[C@@H](CCCNC(=N)N)C(=O)N[C@H](Cc1ccc(I)cc1)C(=O)N[C@@H](Cc1ccc2ccccc2c1)C(N)=O (stereo in doubt) |
| < 20% |  | inactive |  | CC(=O)NC(Cc1ccccc1)C(=O)N[C@@H](CCCNC(=N)N)C(=O)N[C@H](Cc1ccc(I)cc1)C(=O)N[C@H](Cc1ccc2ccccc2c1)C(N)=O (stereo in doubt) |
| < 20% | inactive | inactive |  | CC(=O)N[C@@H](Cc1ccc2ccccc2c1)C(=O)N[C@@H](CCCNC(=N)N)C(=O)N[C@H](Cc1ccc(I)cc1)C(=O)NC(Cc1ccccc1)C(N)=O (stereo in doubt) |
| < 20% |  |  |  | CC(=O)NC(Cc1ccccc1)C(=O)N[C@@H](CCCNC(=N)N)C(=O)N[C@H](Cc1ccc(I)cc1)C(=O)N[C@@H](Cc1csc2ccccc12)C(N)=O (stereo in doubt) |
| < 20% | inactive | inactive |  | CC(=O)N[C@@H](Cc1csc2ccccc12)C(=O)N[C@@H](CCCNC(=N)N)C(=O)N[C@H](Cc1ccc(I)cc1)C(=O)NC(Cc1ccccc1)C(N)=O (stereo in doubt) |

Continued, compound first:

| Structure (SMILES) | Emax (Melanocortin receptor 4) | inhibition [1] | inhibition [2] | Activity [3] |
| --- | --- | --- | --- | --- |
| CC(=O)N[C@@H](CCCNC(=N)N)C(=O)N[C@@H](CCCNC(=N)N)C(=O)N[C@H](Cc1ccc(I)cc1)C(=O)N[C@@H](Cc1ccc2ccccc2c1)C(N)=O | < 20% |  |  |  |
| CC(=O)N[C@@H](Cc1ccc(-c2ccccc2)cc1)C(=O)N[C@@H](CCCNC(=N)N)C(=O)N[C@H](Cc1ccc(I)cc1)C(=O)N1Cc2ccccc2C[C@H]1C(N)=O (HELM PEPTIDE1{[ac].[O=C([C@H](Cc1ccc(-c2ccccc2)cc1)N[*:1])[*:2]].R.[O=C([C@@H](Cc1ccc(I)cc1)N[*:1])[*:2]].[Tic].[am]}$$$$V2.0) | < 20% |  |  |  |
| CC(=O)N1Cc2ccccc2C[C@H]1C(=O)N[C@@H](CCCNC(=N)N)C(=O)N[C@H](Cc1ccc(I)cc1)C(=O)N[C@H](Cc1ccc2ccccc2c1)C(N)=O (HELM PEPTIDE1{[ac].[Tic].R.[O=C([C@@H](Cc1ccc(I)cc1)N[*:1])[*:2]].[O=C([C@@H](Cc1ccc2ccccc2c1)N[*:1])[*:2]].[am]}$$$$V2.0) |  | inactive | inactive |  |
| CC(=O)N1Cc2ccccc2C[C@H]1C(=O)N[C@@H](CCCNC(=N)N)C(=O)N[C@H](Cc1ccc(I)cc1)C(=O)N[C@@H](Cc1ccc2ccccc2c1)C(N)=O (HELM PEPTIDE1{[ac].[Tic].R.[O=C([C@@H](Cc1ccc(I)cc1)N[*:1])[*:2]].[O=C([C@H](Cc1ccc2ccccc2c1)N[*:1])[*:2]].[am]}$$$$V2.0) | < 20% |  | inactive | < 20% |
| CC(=O)N1Cc2ccccc2C[C@H]1C(=O)N[C@@H](CCCNC(=N)N)C(=O)N[C@H](Cc1ccc(I)cc1)C(=O)N[C@@H](Cc1ccc(-c2ccccc2)cc1)C(N)=O (HELM PEPTIDE1{[ac].[Tic].R.[O=C([C@@H](Cc1ccc(I)cc1)N[*:1])[*:2]].[O=C([C@H](Cc1ccc(-c2ccccc2)cc1)N[*:1])[*:2]].[am]}$$$$V2.0) | < 20% | inactive | inactive | < 20% |
| CC(=O)N1Cc2ccccc2C[C@H]1C(=O)N[C@@H](CCCNC(=N)N)C(=O)N[C@H](Cc1ccc(I)cc1)C(=O)N[C@@H](Cc1csc2ccccc12)C(N)=O (HELM PEPTIDE1{[ac].[Tic].R.[O=C([C@@H](Cc1ccc(I)cc1)N[*:1])[*:2]].[O=C([C@H](Cc1csc2ccccc12)N[*:1])[*:2]].[am]}$$$$V2.0) | < 20% |  |  |  |
| CC(=O)N[C@@H](Cc1ccc(-c2ccccc2)cc1)C(=O)N[C@@H](CCCNC(=N)N)C(=O)N[C@H](Cc1ccc(I)cc1)C(=O)NC(Cc1ccccc1)C(N)=O (stereo in doubt) | < 20% |  | inactive |  |
| CC(=O)N1Cc2ccccc2C[C@H]1C(=O)N[C@@H](CCCNC(=N)N)C(=O)N[C@H](Cc1ccc(I)cc1)C(=O)NC(Cc1ccccc1)C(N)=O (stereo in doubt) | < 20% | inactive | inactive | < 20% |
| CC(=O)NC(Cc1ccccc1)C(=O)N[C@@H](CCCNC(=N)N)C(=O)N[C@H](Cc1ccc(I)cc1)C(=O)N[C@@H](Cc1ccc(-c2ccccc2)cc1)C(N)=O (stereo in doubt) | < 20% | inactive | inactive |  |
| CC(=O)NC(Cc1ccccc1)C(=O)N[C@@H](CCCNC(=N)N)C(=O)N[C@H](Cc1ccc(I)cc1)C(=O)N1Cc2ccccc2C[C@H]1C(N)=O (stereo in doubt) | < 20% |  |  |  |
| CC(=O)N[C@@H](Cc1cnc[nH]1)C(=O)N[C@@H](CCCNC(=N)N)C(=O)N[C@H](Cc1ccc(I)cc1)C(=O)NC(Cc1ccccc1)C(N)=O (stereo in doubt) | < 20% |  |  |  |
| CC(=O)NC(Cc1ccccc1)C(=O)N[C@@H](CCCNC(=N)N)C(=O)N[C@H](Cc1ccc(I)cc1)C(=O)NC(Cc1ccccc1)C(N)=O (stereo in doubt) | < 20% | inactive | inactive |  |
| CC(=O)N[C@@H](CCCNC(=N)N)C(=O)N[C@@H](CCCNC(=N)N)C(=O)N[C@H](Cc1ccc(I)cc1)C(=O)NC(Cc1ccccc1)C(N)=O (stereo in doubt) | < 20% |  |  |  |
